Experimental findings from ChEMBL document CHEMBL2086222, “Bioassay-guided isolation of prenylated xanthones and polycyclic acylphloroglucinols from the leaves of Garcinia nujiangensis” (J Nat Prod, 2012) are described below.

One series concerns PANC-1. Description: Cytotoxicity against human PANC1 cells assessed as reduction in cell viability at 5 to 40 uM after 72 hrs by MTT assay. It counts as functional, cell-based. In short, it runs like this:
(§1)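 Cells in RPMI 1640, DMEM or DMEM/F12 with 10% FBS, 37 °C, 5% CO2. Plated at 5 × 10^3 cells/well and attached overnight. Exposed 72 h to 5, 10, 20 or 40 μM from DMSO stocks diluted in medium. MTT (5 mg/mL stock in PBS) added for 4 h at 37 °C, formazan dissolved in DMSO, A490 read. Untreated cells taken as 100%.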
(Formazan colour is commonly taken as a measure of viable cells.)

Another series relates to NCI-H2126. The series can be described thus: Cytotoxicity against human NCI-H2126 cells assessed as reduction in cell viability at 5 to 40 uM after 72 hrs by MTT assay. It counts as functional, cell-based. In short, it runs like this:
as §1

For another series, the system named is BXPC-3. The series can be described thus: Cytotoxicity against human BxPC3 cells assessed as reduction in cell viability at 5 to 40 uM after 72 hrs by MTT assay. The series is classed as functional, cell-based. The method, boiled down:
as §1

The next series concerns MCF7. The series can be described thus: Cytotoxicity against human MCF7 cells assessed as reduction in cell viability at 5 to 40 uM after 72 hrs by MTT assay. The series is classed as functional, cell-based. In short, it runs like this: as §1
For another series, the system named is AGS. Description: Cytotoxicity against human AGS cells assessed as reduction in cell viability at 5 to 40 uM after 72 hrs by MTT assay. The series is classed as functional, cell-based. The method, boiled down:
as §1

Another series concerns HepG2. Description: Cytotoxicity against human HepG2 cells assessed as reduction in cell viability at 5 to 40 uM after 72 hrs by MTT assay. The series is classed as functional, cell-based. In short, it runs like this:
as §1

Another series has as its system U-87MG ATCC. Description: Cytotoxicity against human U87 cells assessed as reduction in cell viability at 5 to 40 uM after 72 hrs by MTT assay. The series is classed as functional, cell-based. The method, boiled down:
as §1

For the next series, the system named is A-375. The series can be described thus: Cytotoxicity against human A375 cells assessed as reduction in cell viability at 5 to 40 uM after 72 hrs by MTT assay. The series is classed as functional, cell-based. The method, boiled down: as §1
For a further series, the system named is MDA-MB-231. Description: Cytotoxicity against human MDA-MB-231 cells assessed as reduction in cell viability at 5 to 40 uM after 72 hrs by MTT assay. It counts as functional, cell-based. The method, boiled down: as §1
Series [1] in a line: Cytotoxicity against human MIHA cells assessed as reduction in cell viability at 5 to 40 uM after 72 hrs by MTT assay. It counts as cell-based. In short, it runs like this:
as §1

The subject of another series is SMMC-7721. The series can be described thus: Cytotoxicity against human SMMC7721 cells assessed as reduction in cell viability at 5 to 40 uM after 72 hrs by MTT assay. It counts as functional, cell-based. In short, it runs like this: as §1
For another series, the system named is A549. The series can be described thus: Cytotoxicity against human A549 cells assessed as reduction in cell viability at 5 to 40 uM after 72 hrs by MTT assay. The series is classed as functional, cell-based. The method, boiled down:
as §1

Active and inactive are the calls of the source. The rule behind the calls is not given here.

With `C=C(C)CCC(C[C@]12C[C@H](CC=C(C)C)C(C)(C)[C@@]3(C[C@@H](C(C)(C)O)OC3=C(C(=O)c3ccc(O)c(O)c3)C1=O)C2=O)C(=C)C` (relative stereo), the result with PANC-1, with NCI-H2126, in the series with BXPC-3, with MCF7, with AGS and in the series with HepG2 was Active. Further, the outcome in the series with U-87MG ATCC, in the series on A-375, with MDA-MB-231, with SMMC-7721 and in the series on A549 was Active. Further, in series [1], the Activity entry is recorded as “Non-toxic”.

`CC(C)=CC[C@H]1C[C@@]23C[C@@H](CC=C(C)C)C(C)(C)[C@@](CC=C(C)C)(C(=O)C(C(=O)c4ccc(O)c(O)c4)=C2OC1(C)C)C3=O` [CAMBOGIN]: the result in the series on PANC-1, with NCI-H2126, in the series with BXPC-3, with MCF7, in the series with AGS and in the series on HepG2 was Active. The result with U-87MG ATCC, in the series with A-375, in the series on MDA-MB-231, in the series with SMMC-7721 and in the series on A549 was Active. For the same molecule, in series [1], the Activity result is given as “Non-toxic”.

On to `O=c1c(O)c(-c2ccc(O)cc2)oc2cc(O)cc(O)c12` [KAEMPFEROL], for which the outcome in the series on PANC-1, in the series with NCI-H2126, with BXPC-3, in the series on MCF7, in the series on AGS and with HepG2 was Active. Further, the outcome in the series with U-87MG ATCC, in the series with A-375, with MDA-MB-231, in the series on SMMC-7721 and in the series on A549 was Active. The Activity result in series [1] is given as “Non-toxic”.

`C=C(C)CCC(C[C@]12C[C@@H]3[C@H](C=C(C)C)[C@](C(=O)c4ccc(O)c(O)c4)(C1=O)C(=O)[C@](CC=C(C)C)(C2=O)C3(C)C)C(=C)C` (stereo not given in full): the outcome with PANC-1, in the series on NCI-H2126, in the series on BXPC-3, in the series with MCF7, in the series on AGS and in the series with HepG2 was Active. For the same molecule, the outcome with U-87MG ATCC, in the series with A-375, in the series on MDA-MB-231, with SMMC-7721 and in the series on A549 was Active. In [1], the Activity entry is recorded as “Non-toxic”.

For `CC(C)=CC[C@H]1C[C@@]23C[C@H](CC=C(C)C)C(C)(C)[C@@](CC=C(C)C)(C(=O)C(C(=O)c4ccc(O)c(O)c4)=C2OC1(C)C)C3=O`, the outcome with PANC-1, with NCI-H2126, in the series with BXPC-3, in the series on MCF7, in the series on AGS and with HepG2 was Active. Moreover, the result in the series with U-87MG ATCC, with A-375, in the series on MDA-MB-231, with SMMC-7721 and in the series with A549 was Active. The Activity result in series [1] was “Non-toxic”.

`C=C(C)[C@@H]1C[C@]23C[C@H](CC=C(C)C)C(C)(C)[C@](CC=C(C)C)(C(=O)C(C(=O)c4ccc(O)c(O)c4)=C2O[C@H]1C=C(C)C)C3=O` [GARCINIALIPTONE B]: the result with PANC-1, in the series on NCI-H2126, with BXPC-3, in the series with MCF7, in the series on AGS and in the series on HepG2 was Active. Further, the result with U-87MG ATCC, with A-375, in the series on MDA-MB-231, with SMMC-7721 and with A549 was Active. Besides, the Activity entry in [1] is recorded as “Non-toxic”.

For `C=C(C)CCC(C[C@@]12C[C@@H](CC=C(C)C)C(C)(C)[C@@](CC=C(C)C)(C(=O)c3c1oc1cc(O)c(O)cc1c3=O)C2=O)C(=C)C` (relative stereo), the outcome with PANC-1, in the series on NCI-H2126, in the series on BXPC-3, in the series on MCF7, with AGS and in the series with HepG2 was Active. The outcome with U-87MG ATCC, in the series with A-375, in the series with MDA-MB-231, with SMMC-7721 and with A549 was Active. Further, the Activity entry in [1] was “Non-toxic”.

Take `C=C(C)CC[C@@H]1C[C@]23C[C@H](CC=C(C)C)C(C)(C)[C@](CC=C(C)C)(C(=O)C(C(=O)c4ccc(O)c(O)c4)=C2OC1(C)C)C3=O` [CYCLOXANTHOCHYMOL]: the result in the series with PANC-1, in the series with NCI-H2126, with BXPC-3, in the series on MCF7, in the series on AGS and in the series with HepG2 was Active. The result in the series with U-87MG ATCC, with A-375, in the series with MDA-MB-231, with SMMC-7721 and in the series on A549 was Active. Also, in [1], the Activity result was “Non-toxic”.

`C=C(C)CCC(C[C@@]12C[C@H](CC=C(C)C)C(C)(C)[C@@](CC=C(C)C)(C1=O)c1oc3cc(O)c(O)cc3c(=O)c1C2=O)C(=C)C` (relative stereo): the result with PANC-1, in the series with NCI-H2126, with BXPC-3, with MCF7, in the series with AGS and in the series on HepG2 was Active. The result in the series on U-87MG ATCC, in the series on A-375, in the series on MDA-MB-231, in the series on SMMC-7721 and in the series with A549 was Active. In addition, the Activity entry in [1] is listed as “Non-toxic”.

Turning to `C=C(C)[C@@H](CC=C(C)C)C[C@@]12C[C@H](CC=C(C)C)C(C)(C)[C@@](CC=C(C)C)(C(=O)C(C(=O)c3ccc(O)c(O)c3)=C1O)C2=O`, the outcome in the series on PANC-1, in the series on NCI-H2126, in the series with BXPC-3, in the series with MCF7, in the series on AGS and in the series on HepG2 was Active. The outcome in the series on U-87MG ATCC, with A-375, in the series with MDA-MB-231, with SMMC-7721 and with A549 was Active. In [1], the Activity result is reported as “Non-toxic”.

For `COc1cc2c(=O)c3c(O)c(CC=C(C)C)c(O)c(CC=C(C)C)c3oc2c(O)c1O` [XANTHONE V2A], the outcome with PANC-1, in the series on NCI-H2126, in the series with BXPC-3, with MCF7, with AGS and in the series on HepG2 was Active. Moreover, the outcome with U-87MG ATCC, in the series on A-375, in the series on MDA-MB-231, in the series on SMMC-7721 and in the series with A549 was Active. The Activity result in series [1] was “Non-toxic”.

As to `CC1(C)C=Cc2c(cc(O)c3c(=O)c4ccc(O)c(O)c4oc23)O1` [ISOJACAREUBIN], the Activity result in [1] is listed as “Non-toxic”.

Consider `C=C(C)CC[C@H]1C[C@@]23C[C@@H](CC=C(C)C)C(C)(C)[C@@](CC=C(C)C)(C(=O)C(C(=O)c4ccc(O)c(O)c4)=C2OC1(C)C)C3=O`, for which the outcome in the series on PANC-1, in the series with NCI-H2126, with BXPC-3, in the series on MCF7, in the series with AGS and in the series on HepG2 was Active. Moreover, the result in the series on U-87MG ATCC, in the series on A-375, in the series with MDA-MB-231, in the series with SMMC-7721 and in the series on A549 was Active. The Activity entry in [1] is listed as “Non-toxic”.
